ChEMBL document CHEMBL1152910, “Synthesis and structure-activity relationships of phenothiazine carboxylic acids having pyrimidine-dione as novel histamine H(1) antagonists” (Bioorg Med Chem Lett, 2009)

Columns and labels:
[1] = Apparent permeability from apical to basolateral side of human Caco-2 cells after 120 mins
[2] = target: T1, Histamine H1 receptor (Homo sapiens, UniProt P35367); test: Displacement of [3H]pyrilamine from human recombinant histamine H1 receptor expressed in CHOK1 cells by scintillation counting; assay type: cell-based, CHO-K1
T1 sequence (P35367 whole entry): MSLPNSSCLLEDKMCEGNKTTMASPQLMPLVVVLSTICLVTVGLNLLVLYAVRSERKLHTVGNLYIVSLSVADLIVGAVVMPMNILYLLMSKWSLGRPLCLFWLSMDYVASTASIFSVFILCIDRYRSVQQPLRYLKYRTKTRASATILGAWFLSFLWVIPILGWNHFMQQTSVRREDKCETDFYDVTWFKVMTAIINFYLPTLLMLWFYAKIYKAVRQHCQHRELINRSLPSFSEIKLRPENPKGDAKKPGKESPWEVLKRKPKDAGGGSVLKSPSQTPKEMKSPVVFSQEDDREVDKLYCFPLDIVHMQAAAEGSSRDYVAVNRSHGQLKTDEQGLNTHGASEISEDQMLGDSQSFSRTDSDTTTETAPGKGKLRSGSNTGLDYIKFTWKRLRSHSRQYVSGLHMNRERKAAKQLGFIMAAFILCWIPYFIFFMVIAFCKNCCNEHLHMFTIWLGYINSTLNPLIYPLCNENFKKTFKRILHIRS

[3] = Protein binding in rat by equilibrium dialysis; assay type: ADME, organism-based; conditions: read-out: PB (converted)
Method in brief: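 Protein binding (%) determined by equilibrium dialysis.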

[4] = tested on: Mus musculus; test: Antiinflammatory activity in BALB/c mouse model assessed as inhibition of ovalbumin-induced ear swelling at 10 mg/kg, po administered 60 mins before ovalbumin challenge measured 1 hr after elicitation by immediate type reaction assay; assay type: functional
Method in brief: (§1)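 Female BALB/c mice, 8 weeks old, sensitized by i.p. OVA with alum; two weeks later compound suspended in 0.5% MC given orally 60 min before OVA injection into the ear.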

[5] = tested on: Mus musculus; test: Antiinflammatory activity in BALB/c mouse model assessed as inhibition of ovalbumin-induced ear swelling at 10 mg/kg, po administered 60 mins before ovalbumin challenge measured 24 hrs after elicitation by late type reaction assay; assay type: functional; method in brief: as §1
[6] = Oral bioavailability in rat; assay type: ADME, organism-based; conditions: in vivo
[7] = tested on: Mus musculus; test: Antiinflammatory activity in po dosed BALB/c mouse model assessed as inhibition of ovalbumin-induced ear swelling administered 60 mins before ovalbumin challenge measured 1 hr after elicitation by immediate type reaction assay; assay type: functional, organism-based; method in brief: as §1
[8] = tested on: Mus musculus; test: Antiinflammatory activity in po dosed BALB/c mouse model assessed as inhibition of ovalbumin-induced ear swelling administered 60 mins before ovalbumin challenge measured 24 hrs after elicitation by late type reaction assay; assay type: functional, organism-based; method in brief: as §1
[9] = organism: Mus musculus; test: animal or person; assay type: functional; conditions: ddY, route oral
[10] = tested on: Mus musculus; test: Antiinflammatory activity in BALB/c mouse model assessed as inhibition of ovalbumin-induced ear swelling at 30 mg/kg, po administered 60 mins before ovalbumin challenge measured 1 hr after elicitation by immediate type reaction assay; assay type: functional; method in brief: as §1
[11] = tested on: Mus musculus; test: In vivo antihistaminic activity at histamine H1 receptor in ddY mouse assessed as inhibition of histamine-induced skin vascular permeability at 10 mg/kg, po administered 1 hr before histamine challenge measured after 30 mins by Evan's blue staining; assay type: functional
[12] = target: T1, Histamine H1 receptor; test: Inhibition of histamine H1 receptor
[13] = tested on: Mus musculus; test: Antiinflammatory activity in BALB/c mouse model assessed as inhibition of ovalbumin-induced ear swelling at 30 mg/kg, po administered 60 mins before ovalbumin challenge measured 24 hrs after elicitation by late type reaction assay; assay type: functional; method in brief: as §1

| SMILES | Papp A→B at 2 h [1] [×10⁻⁶ cm/s] | IC50 [2] [µM] | fraction unbound [3] | inhibition in vivo at 10 mg/kg [4] [%] | inhibition in vivo at 10 mg/kg [5] [%] | bioavailability [6] [%] | inhibition in vivo at 3 mg/kg [9] [%] | also measured |
| --- | --- | --- | --- | --- | --- | --- | --- | --- |
| Cn1c(N2CCCN(CCCN3c4ccccc4Sc4cccc(C(=O)O)c43)CC2)cc(=O)n(C)c1=O | 0.5 | > 0.5 |  |  |  |  |  |  |
| Cn1c(N2CCCN(CCCN3c4ccccc4Sc4ccc(C(C)(C)C(=O)O)cc43)CC2)cc(=O)n(C)c1=O | 9.9 | 0.123 | 0.045 |  |  |  |  |  |
| C[C@]12C=CC(=O)C=C1CC[C@@H]1[C@@H]2[C@@H](O)C[C@@]2(C)[C@H]1CC[C@]2(O)C(=O)CO [PREDNISOLONE] |  |  |  | 22 | 81 |  |  |  |
| Cn1c(N2CCN(CCCN3c4ccccc4Sc4ccc(CC(=O)O)cc43)CC2)cc(=O)n(C)c1=O | 12.3 | 0.04 | 0.022 | 73 | 64 | 27 | 61 | inhibition [7]: Dose-dependent effect; inhibition [8]: Dose-dependent effect |
| Cn1c(N2CCCN(CCCN3c4ccccc4Sc4ccc(CCC(=O)O)cc43)CC2)cc(=O)n(C)c1=O | 7.7 | 0.069 | 0.012 | 79 | 49 | 7 | 51 |  |
| Cn1c(NCCCN2CCC(Oc3ccc(Cl)c(Cl)c3)CC2)cc(=O)n(C)c1=O | 4.2 | 0.028 | 0.166 |  |  | 25 |  | inhibition in vivo at 30 mg/kg [10]: 72%; inhibition in vivo at 10 mg/kg [11]: 69%; IC50 [12]: 0.058 µM; inhibition in vivo at 30 mg/kg [13]: 61% |
| Cn1c(N2CCN(CCN3c4ccccc4Sc4ccc(C(=O)O)cc43)CC2)cc(=O)n(C)c1=O | 4.9 | 0.124 |  |  |  |  |  |  |
| CN(CCCN1CCC(CN2c3ccccc3Sc3ccc(C(=O)O)cc32)CC1)c1cc(=O)n(C)c(=O)n1C | 0.6 | 0.053 |  |  |  |  |  |  |
| Cn1c(N2CCCN(CCCN3c4ccccc4Sc4c(C(=O)O)cccc43)CC2)cc(=O)n(C)c1=O | 0.5 | > 0.5 |  |  |  |  |  |  |
| Cn1c(N2CCN(CCCN3c4ccccc4Sc4ccc(CCC(=O)O)cc43)CC2)cc(=O)n(C)c1=O | 5.1 | 0.105 | 0.001 |  |  | 51 | 51 |  |
| Cn1c(N2CCCN(CCCN3c4ccccc4Sc4ccc(CC(=O)O)cc43)CC2)cc(=O)n(C)c1=O | 5.5 | 0.023 | 0.051 | 16 | 12 | 19 | 53 |  |
| CC(C(=O)O)c1ccc2c(c1)N(CCCN1CCCN(c3cc(=O)n(C)c(=O)n3C)CC1)c1ccccc1S2 (centres undefined) | 6.9 | 0.072 | 0.022 |  |  | 10 | 79 |  |
| Cn1c(N2CCN(CCCCN3c4ccccc4Sc4ccc(C(=O)O)cc43)CC2)cc(=O)n(C)c1=O | 20.3 | 0.035 | 0.001 |  |  | 16 |  | inhibition in vivo at 10 mg/kg [11]: 43% |
| Cn1c(N2CCN(CCCN3c4ccccc4Sc4ccc(C(=O)O)cc43)CC2)cc(=O)n(C)c1=O | 9.9 | 0.037 | 0.006 | 47 | 65 | 17 |  | inhibition in vivo at 10 mg/kg [11]: 39% |
| Cn1c(N2CCCN(CCCN3c4ccccc4Sc4ccc(/C=C\C(=O)O)cc43)CC2)cc(=O)n(C)c1=O | 7.1 | 0.323 |  |  |  |  |  |  |
| CN1CCC(=C2c3ccccc3CC(=O)c3sccc32)CC1.O=C(O)/C=C/C(=O)O [KETOTIFEN FUMARATE] | 11.1 |  |  | 119 | 3 |  | 98 | inhibition in vivo at 30 mg/kg [10]: 106%; inhibition in vivo at 30 mg/kg [13]: -4% |
| Cn1c(N2CCCN(CCCN3c4ccccc4Sc4ccc(OCC(=O)O)cc43)CC2)cc(=O)n(C)c1=O | 0.5 | 0.088 | 0.047 |  |  |  |  |  |
| Cn1c(NCCCN2CCC(Oc3ccc(Cl)cc3C(=O)O)CC2)cc(=O)n(C)c1=O |  |  |  |  |  |  |  | IC50 [12]: > 1 µM |
| Cn1c(C2=CCN(CCCN3c4ccccc4Sc4ccc(CC(=O)O)cc43)CC2)cc(=O)n(C)c1=O | 4.7 | 0.041 |  | 86 | 12 | 30 | 82 |  |
| CCC(C(=O)O)c1ccc2c(c1)N(CCCN1CCCN(c3cc(=O)n(C)c(=O)n3C)CC1)c1ccccc1S2 (centres undefined) | 22.3 | 0.041 |  |  |  | 14 | 51 |  |
| Cn1c(NCCCN2CCC(CN3c4ccccc4Sc4ccc(C(=O)O)cc43)CC2)cc(=O)n(C)c1=O | 0.4 | 0.046 |  |  |  |  |  |  |
| Cn1c(N2CCCN(CCCN3c4ccccc4Sc4ccc(C(=O)O)cc43)CC2)cc(=O)n(C)c1=O | 4.7 | 0.023 | 0.012 | 50 | 53 | 7 | 14 |  |
| CC(C)(C(=O)O)c1ccc(C(O)CCCN2CCC(C(O)(c3ccccc3)c3ccccc3)CC2)cc1 (centres undefined) [FEXOFENADINE] |  |  |  | 61 | 6 |  |  |  |
